Data reported in article PMC6453127 (Biochimica et biophysica acta. General subjects, 2017).
Entries after “also recorded” stand apart in the source; their conditions may differ.

Experiments:
Hsp90 CTD = assay: DTT-induced insulin aggregation chaperone assay; assay type: biochemical; details: 100 μM compound; 10 μM Hsp90 CTD
Outline: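 200 μM insulin preincubated with 10 μM Hsp90 CTD, with or without compound, in 10 mM NaPO₄ and 100 mM NaCl at 30 °C for 1 h. Aggregation induced with 20 mM DTT and followed by absorbance at 650 over 40 min in a plate reader.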

GST-Hsp90α NTD (9–236) = GST-Hsp90α NTD (9–236) (Homo sapiens, UniProt P07900); assay: DARTs assay with GST-Hsp90α NTD; assay type: binding; details: 200 μM compound
GST-Hsp90α NTD [1] = molecular target: T1, GST-Hsp90α NTD (Homo sapiens, UniProt P07900); assay: BS3 crosslinking assay, GST-Hsp90α NTD; assay type: biochemical; details: 2 μM protein
Outline: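 2 μM protein buffer-exchanged into 50 mM NaPO₄ and 150 mM NaCl, then preincubated with compound for 1 h at room temperature. BS3 added at 66–200 μM final for 1 h at RT, then quenched with 50 mM Tris-HCl pH 7.5 for 15 min. Boiled in SDS dye, run on 10% SDS-PAGE, western-blotted and probed with anti-GST antibody.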

Hsp90β [2] = molecular target: T2, Hsp90β (Homo sapiens, UniProt P08238); assay: Microscale thermophoresis; assay type: binding; details: read-out: Kd (MST); labeled Hsp90β 40 nM
T2 sequence (P08238 whole entry): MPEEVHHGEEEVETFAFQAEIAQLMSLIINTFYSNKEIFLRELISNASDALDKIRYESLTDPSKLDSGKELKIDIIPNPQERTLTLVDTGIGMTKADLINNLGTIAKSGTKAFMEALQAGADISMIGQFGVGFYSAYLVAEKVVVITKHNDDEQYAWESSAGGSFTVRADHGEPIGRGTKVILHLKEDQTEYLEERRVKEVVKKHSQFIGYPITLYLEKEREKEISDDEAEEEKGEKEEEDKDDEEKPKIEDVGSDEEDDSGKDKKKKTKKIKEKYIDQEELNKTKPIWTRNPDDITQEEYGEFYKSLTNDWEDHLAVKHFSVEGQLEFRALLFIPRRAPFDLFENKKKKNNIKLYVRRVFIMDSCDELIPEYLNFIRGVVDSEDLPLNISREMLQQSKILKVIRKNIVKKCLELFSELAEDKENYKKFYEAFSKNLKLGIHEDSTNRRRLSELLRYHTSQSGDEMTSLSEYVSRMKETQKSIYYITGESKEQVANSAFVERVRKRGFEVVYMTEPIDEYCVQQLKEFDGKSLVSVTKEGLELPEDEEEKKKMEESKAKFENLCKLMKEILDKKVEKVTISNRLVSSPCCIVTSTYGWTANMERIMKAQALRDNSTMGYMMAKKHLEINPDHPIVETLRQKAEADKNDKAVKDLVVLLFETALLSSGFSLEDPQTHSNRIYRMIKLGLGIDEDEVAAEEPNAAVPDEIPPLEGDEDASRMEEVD

LNCaP cells [3] = assay: Western blot of Hsp90 clients and heat shock proteins in LNCaP cells; assay type: cell-based; details: 48 h
Outline: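 ATCC LNCaP cells kept in ATCC-recommended medium, authenticated and used within 20 passages. Cells treated for 48 h, trypsinised, PBS-washed and lysed in RIPA with protease inhibitors, 1 mM PMSF, 0.1% Triton X-100 and 1 mM DTT. Protein measured by Bradford before western blot. Band intensities of treated samples expressed as percentage of vehicle.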

BSA = BSA (Bos taurus, UniProt P02769); assay: Crosslinking specificity control with BSA; assay type: biochemical
Sequence of BSA (P02769 25-607): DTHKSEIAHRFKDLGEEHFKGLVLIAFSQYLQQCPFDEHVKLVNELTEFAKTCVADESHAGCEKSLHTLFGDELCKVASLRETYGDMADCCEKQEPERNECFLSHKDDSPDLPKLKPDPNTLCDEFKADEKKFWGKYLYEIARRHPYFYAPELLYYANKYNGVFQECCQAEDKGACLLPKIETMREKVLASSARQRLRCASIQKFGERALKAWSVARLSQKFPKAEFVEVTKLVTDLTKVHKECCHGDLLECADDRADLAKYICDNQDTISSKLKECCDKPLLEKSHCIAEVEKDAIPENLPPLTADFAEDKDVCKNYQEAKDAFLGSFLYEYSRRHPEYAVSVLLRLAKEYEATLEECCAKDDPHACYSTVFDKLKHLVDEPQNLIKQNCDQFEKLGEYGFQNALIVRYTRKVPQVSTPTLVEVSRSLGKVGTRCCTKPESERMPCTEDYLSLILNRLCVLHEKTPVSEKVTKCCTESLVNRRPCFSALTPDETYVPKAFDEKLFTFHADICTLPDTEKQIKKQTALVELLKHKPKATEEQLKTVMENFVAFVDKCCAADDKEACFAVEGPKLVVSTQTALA

Hsp90 = assay: Luciferase refolding assay in rabbit reticulocyte lysate; assay type: biochemical
Outline: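 Recombinant luciferase at 100 μg/mL in Tricine pH 7.8 buffer (MgCl₂, DTT, EDTA, 10% glycerol, 10 mg/mL BSA), heat-denatured at 41 °C for 30 min. Then added to rabbit reticulocyte lysate preincubated at 30 °C with compound. Aliquots taken every 15 min for 90 min into luciferase reagent and luminescence read. DMSO at 90 min set to 100%. Triplicate.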

[4] = mouse xenograft models; ref http://dtp.cancer.gov; cited from earlier work
Lewis lung carcinoma = details: 3.12 mg/kg; Lewis lung carcinoma mouse model; ref http://dtp.cancer.gov; cited from earlier work
DU-145 = assay: NCI-60 screen, DU-145 prostate cancer cell line; assay type: cell-based, human; details: NCI re-screen
Outline: (§1)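 NCI Developmental Therapeutics Program re-screen, 5-concentration dose response. Growth measured by SRB staining.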

GST-Hsp90α CTD [5] = molecular target: T3, GST-Hsp90α CTD (Homo sapiens, UniProt P07900); assay: ATP-agarose pulldown, Hsp90 CTD; assay type: binding; details: 200 μM compound, 6 μM CTD
Hsp90β [6] = molecular target: T2, Hsp90β; assay: Competitive displacement of FITC-GA; assay type: binding; details: competitor 3 nM to 3 μM; 60 nM Hsp90β, 5 nM FITC-GA
GST-Hsp90α CTD [7] = molecular target: T3, GST-Hsp90α CTD; assay: BS3 crosslinking assay, GST-Hsp90α CTD; assay type: biochemical; details: 2 μM protein; NSC145366 10 μM to 100 μM
GST-Hsp90α CTD (626–732) = GST-Hsp90α CTD (626–732) (Homo sapiens, UniProt P07900); assay: DARTs assay with GST-Hsp90α CTD; assay type: binding; details: 200 μM compound
His6-Hsp90β CTD = His6-Hsp90β CTD (Homo sapiens, UniProt P08238); assay: BS3 crosslinking dimerization/oligomerization assay, His6-Hsp90β CTD; assay type: biochemical; details: 2 μM protein; BS3 crosslinker
Sequence of His6-Hsp90β CTD (P08238 530-724): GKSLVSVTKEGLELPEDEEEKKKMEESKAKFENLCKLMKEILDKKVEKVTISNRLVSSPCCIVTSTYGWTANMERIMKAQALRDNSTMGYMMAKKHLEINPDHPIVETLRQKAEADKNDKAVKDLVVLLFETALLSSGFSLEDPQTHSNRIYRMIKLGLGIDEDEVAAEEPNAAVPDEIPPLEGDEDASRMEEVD

full-length Hsp90α = full-length Hsp90α (Homo sapiens, UniProt P07900); assay: BS3 crosslinking assay, full length Hsp90α; assay type: biochemical; details: 2 μM protein; BS3 crosslinker
Outline: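 Full-length Hsp90α used at 2 μM in 50 mM NaPO₄ and 150 mM NaCl, preincubated with compound for 1 h at room temperature. BS3 crosslinker added at 66–200 μM final for 1 h at RT, then quenched with 50 mM Tris-HCl pH 7.5 for 15 min. Analysed by 10% SDS-PAGE and western blot.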

Hsp70 = Hsp70 (Homo sapiens, UniProt P0DMV8); assay: Transcreener ADP Hsp70 ATPase assay; assay type: biochemical; details: 0.5 μM Hsp70; up to 200 μM
Sequence of Hsp70 (P0DMV8 whole entry): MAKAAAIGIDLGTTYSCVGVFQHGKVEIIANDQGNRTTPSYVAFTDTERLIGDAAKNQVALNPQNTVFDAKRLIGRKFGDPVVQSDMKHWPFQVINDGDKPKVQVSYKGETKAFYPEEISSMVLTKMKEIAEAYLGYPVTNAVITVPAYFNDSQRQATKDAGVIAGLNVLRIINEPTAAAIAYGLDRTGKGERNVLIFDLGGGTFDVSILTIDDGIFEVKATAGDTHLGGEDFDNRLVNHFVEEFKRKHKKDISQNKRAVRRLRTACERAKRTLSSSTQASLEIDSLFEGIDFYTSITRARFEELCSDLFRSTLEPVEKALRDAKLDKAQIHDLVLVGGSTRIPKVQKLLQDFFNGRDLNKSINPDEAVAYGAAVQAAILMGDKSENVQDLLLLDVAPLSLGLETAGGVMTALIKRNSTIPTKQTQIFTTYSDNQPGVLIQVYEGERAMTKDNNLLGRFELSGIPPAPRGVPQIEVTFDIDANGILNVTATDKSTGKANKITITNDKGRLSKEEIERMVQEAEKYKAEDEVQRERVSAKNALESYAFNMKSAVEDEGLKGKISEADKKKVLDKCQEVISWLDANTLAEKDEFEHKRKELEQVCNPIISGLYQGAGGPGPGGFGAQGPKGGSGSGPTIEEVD
Outline: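 Stopped with EDTA stop-and-detect buffer containing ADP² antibody-IRDye QC-1 and 8 nM ADP Alexa594 tracer, 1 h at RT. Endpoint fluorescence intensity read. Three experiments, four-parameter logistic fit.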

Hsp90β [8] = molecular target: T2, Hsp90β; assay: Transcreener ADP Hsp90 ATPase assay; assay type: biochemical; details: read-out: IC50, Hsp90β ATPase function; 0.5 μM Hsp90β, 250 μM ATP, 37 °C 30 min
GST-Hsp90α NTD [9] = molecular target: T1, GST-Hsp90α NTD; assay: ATP-agarose pulldown, Hsp90 NTD; assay type: binding; details: 200 μM compound, 6 μM NTD
LNCaP cells [10] = assay: Cytotoxicity to LNCaP cells; assay type: cell-based; details: 5 μM; data not shown
Hsp90α = Hsp90α (Homo sapiens, UniProt P07900); assay: DARTs assay, full-length recombinant Hsp90α, pronase proteolysis; assay type: binding; details: 200 μM compound
GST-Hsp90α CTD [11] = molecular target: T3, GST-Hsp90α CTD; assay: ADH aggregation; assay type: biochemical
Outline: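 Reaction: 6.2 μM equine ADH, with or without 500 nM GST-Hsp90α CTD and compound. Aggregation induced at 55 °C, read as absorbance at 360 nm every minute for 90 min. The 90-min endpoint was used, with the mean of ADH alone set to 100%. Three independent experiments.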

PC3 = assay: NCI-60 screen, PC3 prostate cancer cell line; assay type: cell-based, human; details: NCI re-screen
Outline: as §1

CC(C)(C)CC(C)(C)NCC(O)COc1ccc(C(C)(C)c2ccc(OCC(O)CNC(C)(C)CC(C)(C)C)cc2)cc1.Cl (stereo not drawn) [NSC145366, 1-(4-(2-(4-(2-hydroxy-3-(2,4,4-trimethylpentan-2-ylami-no)propoxy)phenyl)propan-2-yl)phenoxy)-3-(2,4,4-trimethylpentan-2-ylamino)propan-2-ol hydrochloride]
inhibition of CTD chaperone activity, insulin aggregation (Hsp90 CTD): inhibits CTD chaperone activity
protection of Hsp90 NTD from pronase degradation (DARTs) (GST-Hsp90α NTD (9–236)): no protection observed
oligomerization of GST-Hsp90α NTD (crosslinking) (GST-Hsp90α NTD [1]): no effect on oligomerization of the NTD
Kd (Hsp90β [2]): ~3800 nM
induction of classical heat shock response (Hsp70, Hsp27, Hsp40) (LNCaP cells [3]): not detectable
AR expression level compared to DMSO (LNCaP cells [3]; 1 μM and 3 μM): 50%
Akt expression (LNCaP cells [3]; 1 μM and 3 μM): do not show significant downregulation
BRAF expression (LNCaP cells [3]; 1 μM and 3 μM): do not show significant downregulation
BRCA1 expression level compared to DMSO (LNCaP cells [3]; 3 μM): 15%
Hsp40 expression (LNCaP cells [3]; 3 μM): only appears to induce Hsp40 expression after 48 h cellular treatment at the highest concentration
oligomerization of BSA (BSA): does not induce oligomerization of BSA
level of inhibition of luciferase refolding compared with Cm A1 (Hsp90; 25 and 50 μM): greater than C-terminal inhibitor Cm A1
luciferase refolding (luciferase activity vs vehicle) (Hsp90; rabbit reticulocyte lysate, 90 min): decreased luciferase activity as compared to vehicle treated lysates
toxic dose [4]: ≥ 6.25 mg/kg
antitumor activity, treated/control (Lewis lung carcinoma): 68%
GI50 (DU-145): 1380 nM
inhibition of CTD binding to ATP-agarose (GST-Hsp90α CTD [5]): does not disrupt NTD or CTD binding to ATP
competition with FITC-GA binding to Hsp90β (Hsp90β [6]): does not compete with FITC-GA binding
oligomerization state of GST-Hsp90α CTD (crosslinking) (GST-Hsp90α CTD [7]): induced CTD oligomerization increases in a dose dependent manner
protection of Hsp90 CTD from pronase degradation (DARTs) (GST-Hsp90α CTD (626–732)): protects the Hsp90 CTD from pronase degradation
oligomerization state of His6-Hsp90β CTD (crosslinking) (His6-Hsp90β CTD): even higher order oligomerized species; also recorded: CTD monomer band was eliminated
oligomerization state of full-length Hsp90α (crosslinking) (full-length Hsp90α): presence of a higher-order oligomer
inhibition of Hsp70 ATPase function (Hsp70): no inhibitory activity up to 200 μM
IC50 (Hsp90β [8]): ~109000 nM
inhibition of NTD binding to ATP-agarose (GST-Hsp90α NTD [9]): does not disrupt NTD or CTD binding to ATP
cytotoxicity to LNCaP cells (LNCaP cells [10]): completely cytotoxic
protection of Hsp90α from pronase degradation (DARTs) (Hsp90α): protection of Hsp90α was clearly observed
level of ADH aggregation, dose dependence (GST-Hsp90α CTD [11]; 10 μM to 40 μM): increases the level of ADH aggregation in a dose dependent manner
inhibition of Hsp90 CTD chaperone (anti-aggregation) activity, ADH aggregation assay (GST-Hsp90α CTD [11]; 40 μM compound, 500 nM Hsp90 CTD, 55 °C, end point 90 min): completely eliminates CTD chaperone activity
GI50 (PC3): 1850 nM
